Data published in ChEMBL document CHEMBL4834405, “Structure-Based Design of High-Affinity Macrocyclic FKBP51 Inhibitors” (J Med Chem, 2021).

Key:
[1] = (§1) Selectivity ratio of Kd for displacement of fluorescent tracer 5-(3-(4-((1S,5S,6S)-10-(3,5-dichlorophenylsulfonyl)-2-oxo-3-(pyridin-3-ylmethyl)-3,10-diazabicyclo[4.3.1]decan-5-yl)-1H-1,2,3-triazol-1-yl)propylcarbamoyl)-2-(6-(dimethylamino)-3-(dimethyliminio)-3H-xanthen-9-yl)benzoate from recombinant full length C-terminal FLAG-tagged FJBP12 to Kd for displacement of fluorescent tracer 5-(3-(4-((1S,5S,6S)-10-(3,5-dichlorophenylsulfonyl)-2-oxo-3-(pyridin-3-ylmethyl)-3,10-diazabicyclo[4.3.1]decan-5-yl)-1H-1,2,3-triazol-1-yl)propylcarbamoyl)-2-(6-(dimethylamino)-3-(dimethyliminio)-3H-xanthen-9-yl)benzoate from recombinant full length C-terminal FLAG-tagged FKBP51 (unknown origin)
[2] = as §1, with “FKBP12.6 (unknown origin)” for “FJBP12”
[3] = molecular target: T1, Peptidyl-prolyl cis-trans isomerase FKBP4 (Homo sapiens, UniProt Q02790); assay: (§2) Displacement of fluorescent tracer 5-(3-(4-((1S,5S,6S)-10-(3,5-dichlorophenylsulfonyl)-2-oxo-3-(pyridin-3-ylmethyl)-3,10-diazabicyclo[4.3.1]decan-5-yl)-1H-1,2,3-triazol-1-yl)propylcarbamoyl)-2-(6-(dimethylamino)-3-(dimethyliminio)-3H-xanthen-9-yl)benzoate from recombinant full length C-terminal FLAG-tagged FKBP52 (unknown origin) expressed in Escherichia coli BL21 (DE3) cells incubated for 30 mins by fluorescence polarisation competition binding assay
T1 sequence (Q02790 whole entry): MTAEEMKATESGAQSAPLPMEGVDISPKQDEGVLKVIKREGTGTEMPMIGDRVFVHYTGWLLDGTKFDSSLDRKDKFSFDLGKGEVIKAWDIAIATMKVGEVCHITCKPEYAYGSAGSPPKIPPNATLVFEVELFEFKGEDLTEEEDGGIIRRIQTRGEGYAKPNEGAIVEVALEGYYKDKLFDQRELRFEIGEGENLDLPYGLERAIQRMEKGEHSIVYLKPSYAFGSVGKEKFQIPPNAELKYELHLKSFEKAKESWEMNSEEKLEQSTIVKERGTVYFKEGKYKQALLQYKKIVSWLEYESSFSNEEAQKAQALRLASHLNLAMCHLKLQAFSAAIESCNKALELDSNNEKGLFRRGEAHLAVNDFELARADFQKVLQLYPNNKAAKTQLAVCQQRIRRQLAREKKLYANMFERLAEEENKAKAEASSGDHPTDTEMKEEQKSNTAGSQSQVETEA
In short: (§3)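 Competitive FP in 150 mM NaCl, 20 mM HEPES pH 8.0, 0.002% Triton X-100. Ligand 1:1 serially diluted in DMSO and premixed with fluorescent tracer, tracer working solution 11.9 nM (FKBP12.6, 51FK1, 52FK1) or 5.95 nM (FKBP12) before final 10-fold dilution into protein. 30 min at room temperature, read at ex/em 535/590 nm. Weighted SD from at least two independent runs.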

[4] = molecular target: Peptidyl-prolyl cis-trans isomerase FKBP1A (Homo sapiens, UniProt P62942); assay: as §2, with “FKBP12” for “FKBP52”, “([…])” for “(DE3)”; in short: as §3
[5] = molecular target: Peptidyl-prolyl cis-trans isomerase FKBP1B (Homo sapiens, UniProt P68106); assay: as §2, with “FKBP12.6” for “FKBP52”, “competition” for “competition binding”; in short: as §3
[6] = molecular target: T2, Peptidyl-prolyl cis-trans isomerase FKBP5 (Homo sapiens, UniProt Q13451); assay: as §2, with “FKBP51” for “FKBP52”
T2 sequence (Q13451 whole entry): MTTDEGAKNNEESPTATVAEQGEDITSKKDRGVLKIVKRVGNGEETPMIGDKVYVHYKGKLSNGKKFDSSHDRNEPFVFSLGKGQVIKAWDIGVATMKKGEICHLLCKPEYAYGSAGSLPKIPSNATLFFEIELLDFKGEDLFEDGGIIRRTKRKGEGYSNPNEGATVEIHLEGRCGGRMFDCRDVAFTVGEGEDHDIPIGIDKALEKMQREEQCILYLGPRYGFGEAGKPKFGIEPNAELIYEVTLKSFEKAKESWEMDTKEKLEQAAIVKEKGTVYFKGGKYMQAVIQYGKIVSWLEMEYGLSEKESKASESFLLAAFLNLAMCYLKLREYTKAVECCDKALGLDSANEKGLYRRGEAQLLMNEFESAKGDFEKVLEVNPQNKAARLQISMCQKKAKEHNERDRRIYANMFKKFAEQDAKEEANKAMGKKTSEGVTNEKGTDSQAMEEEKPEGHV

[7] = as §1, with “FKBP52 (unknown origin)” for “FJBP12”

Sequence of Peptidyl-prolyl cis-trans isomerase FKBP1B (P68106 whole entry): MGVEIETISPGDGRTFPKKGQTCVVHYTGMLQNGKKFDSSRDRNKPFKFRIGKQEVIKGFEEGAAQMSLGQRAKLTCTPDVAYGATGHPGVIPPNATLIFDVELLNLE
Sequence of Peptidyl-prolyl cis-trans isomerase FKBP1A (P62942 whole entry): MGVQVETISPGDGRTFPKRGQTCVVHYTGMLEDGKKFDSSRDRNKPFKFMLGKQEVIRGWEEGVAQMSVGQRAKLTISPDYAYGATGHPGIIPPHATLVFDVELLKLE

Row | Compound | Selectivity ratio [1] | Selectivity ratio [2] | Kd [3] | Kd [4] | Kd [5] | Kd [6] | Selectivity ratio [7]
1 | COc1ccc(CC[C@H]2OC(=O)[C@@H]3CCCCN3C(=O)[C@@H](C3CCCCC3)c3cc(OC)c(c(OC)c3)OCCCCOc3cccc2c3)cc1OC | 6.6 | 4.3 | > 10000 nM | 584 nM | 383 nM | 89 nM | > 112
2 | COc1ccc(CC[C@H]2OC(=O)[C@@H]3CCCCN3C(=O)[C@@H](C3CCCCC3)c3cc(OC)c(c(OC)c3)OCC/C=C\COc3cccc2c3)cc1OC | 6 | 5.6 | > 10000 nM | 526 nM | 495 nM | 88 nM | > 114
3 | COc1ccc(CC[C@H]2OC(=O)[C@@H]3CCCCN3C(=O)[C@@H](C3CCCCC3)c3cc(OC)c(c(OC)c3)OCCOCCCCOc3cccc2c3)cc1OC | 8 | 3.1 | > 10000 nM | 1110 nM | 429 nM | 138 nM | > 72
4 | COc1ccc(CC[C@H]2OC(=O)[C@@H]3CCCCN3C(=O)[C@@H](C3CCCCC3)c3cc(OC)c(c(OC)c3)OCCCOCCCCOc3cccc2c3)cc1OC | 6.4 | 3.7 | > 10000 nM | 484 nM | 277 nM | 75 nM | > 133
5 | COc1ccc(CC[C@H]2OC(=O)[C@@H]3CCCCN3C(=O)[C@@H](C3CCCCC3)c3cc(OC)c(OC)c(c3)OCCOC/C=C\COc3cccc2c3)cc1OC | 2.5 | 2.2 | > 10000 nM | 345 nM | 301 nM | 137 nM | > 73
6 | COc1ccc(CC[C@H]2OC(=O)[C@@H]3CCCCN3C(=O)[C@@H](C3CCCCC3)c3cc(OC)c(OC)c(c3)OCCCCCOc3cccc2c3)cc1OC | 2.7 | 2.2 | > 10000 nM | 126 nM | 100 nM | 46 nM | > 217
7 | COc1ccc(CC[C@H]2OC(=O)[C@@H]3CCCCN3C(=O)[C@@H](C3CCCCC3)c3cc(OC)c(OC)c(c3)OCCOC/C=C/COc3cccc2c3)cc1OC | 3.1 | 1.7 | > 10000 nM | 192 nM | 105 nM | 62 nM | > 161
8 | COc1ccc(CC[C@H]2OC(=O)[C@@H]3CCCCN3C(=O)[C@@H](C3CCCCC3)c3cc(OC)c(c(OC)c3)OCCOC/C=C/COc3cccc2c3)cc1OC |  |  | > 10000 nM | 1010 nM | 715 nM |  | 
9 | COc1ccc(CC[C@H]2OC(=O)[C@@H]3CCCCN3C(=O)[C@@H](C3CCCCC3)c3cc(OC)c(c(OC)c3)OCCOC/C=C\COc3cccc2c3)cc1OC |  |  | > 10000 nM | 798 nM | 344 nM |  | 

Continued, values first:

Row | Selectivity ratio [1] | Selectivity ratio [2] | Kd [3] | Kd [4] | Kd [5] | Kd [6] | Selectivity ratio [7] | Compound
10 | 8.6 | 6.8 | > 10000 nM | 768 nM | 606 nM | 89 nM | > 112 | COc1ccc(CC[C@H]2OC(=O)[C@@H]3CCCCN3C(=O)[C@@H](C3CCCCC3)c3cc(OC)c(c(OC)c3)OC/C=C/COc3cccc2c3)cc1OC
11 | 4.9 | 2.7 | 3530 nM | 59 nM | 32 nM | 12 nM | 294 | COc1ccc(CC[C@H]2OC(=O)[C@@H]3CCCCN3C(=O)[C@@H](C3CCCCC3)c3cc(OC)c(OC)c(c3)OCCC(=O)COc3cccc2c3)cc1OC
12 | 1.9 | 2 | 5390 nM | 212 nM | 216 nM | 108 nM | 49.9 | COc1ccc(CC[C@H]2OC(=O)[C@@H]3CCCCN3C(=O)[C@@H](C3CCCCC3)c3cc(OC)c(OC)c(c3)OC/C=C/COc3cccc2c3)cc1OC
13 | 6.8 | 7.2 | > 10000 nM | 1010 nM | 1080 nM | 149 nM | > 67 | COc1ccc(CC[C@H]2OC(=O)[C@@H]3CCCCN3C(=O)[C@@H](C3CCCCC3)c3cc(OC)c(c(OC)c3)OCC/C=C/COc3cccc2c3)cc1OC
14 | 2.2 | 1.9 | > 10000 nM | 135 nM | 115 nM | 61 nM | > 164 | COc1ccc(CC[C@H]2OC(=O)[C@@H]3CCCCN3C(=O)[C@@H](C3CCCCC3)c3cc(OC)c(OC)c(c3)OCCOCCCCOc3cccc2c3)cc1OC
15 | 5.2 | 6.3 | > 10000 nM | 588 nM | 709 nM | 113 nM | > 89 | COc1ccc(CC[C@H]2OC(=O)[C@@H]3CCCCN3C(=O)[C@@H](C3CCCCC3)c3cc(OC)c(OC)c(c3)OCC/C=C/COc3cccc2c3)cc1OC
16 | 4.2 | 1.3 | 13200 nM | 295 nM | 94 nM | 70 nM | > 188 | COc1ccc(CC[C@H]2OC(=O)[C@@H]3CCCCN3C(=O)[C@@H](C3CCCCC3)c3cc(OC)c(OC)c(c3)OCCCOc3cccc2c3)cc1OC
17 | 12.5 | 7.1 | > 10000 nM | 1490 nM | 849 nM | 119 nM | > 84 | COc1ccc(CC[C@H]2OC(=O)[C@@H]3CCCCN3C(=O)[C@@H](C3CCCCC3)c3cc(OC)c(c(OC)c3)OCCCCCOc3cccc2c3)cc1OC
18 |  |  | > 10000 nM | 263 nM | 203 nM | 83 nM |  | COc1cccc([C@@H](CCc2ccc(OC)c(OC)c2)OC(=O)[C@@H]2CCCCN2C(=O)[C@H](c2cc(OC)c(OC)c(OC)c2)C2CCCCC2)c1
19 | 7.8 | 3.3 | > 10000 nM | 532 nM | 227 nM | 68 nM | > 147 | COc1ccc(CC[C@H]2OC(=O)[C@@H]3CCCCN3C(=O)[C@@H](C3CCCCC3)c3cc(OC)c(c(OC)c3)OCCOc3cccc2c3)cc1OC
20 | 4.5 | 1.5 | 9090 nM | 247 nM | 82 nM | 55 nM | > 165 | COc1ccc(CC[C@H]2OC(=O)[C@@H]3CCCCN3C(=O)[C@@H](C3CCCCC3)c3cc(OC)c(OC)c(c3)OCCOc3cccc2c3)cc1OC
21 | 2.6 | 1.1 | 3850 nM | 44 nM | 19 nM | 17 nM | 227 | COc1ccc(CC[C@H]2OC(=O)[C@@H]3CCCCN3C(=O)[C@@H](C3CCCCC3)c3cc(OC)c(OC)c(c3)OC[C@H](O)[C@@H](O)COc3cccc2c3)cc1OC
